Columns and labels:
[1] = tested on: Trypanosoma brucei brucei; assay: Antitrypanosomal activity against bloodstream form of wild type Trypanosoma brucei brucei S427 trypomastigotes incubated for 48 hrs by resazurin dye based fluorescence assay; format: functional, organism-based; settings: S427, 48 h
How it was run: (§1)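 Bloodstream T. b. brucei in complete HMI-9 at 37 °C, 5% CO2, 2 × 10⁵ cells/mL, exposed to doubling dilutions of compound for 48 h. Resazurin was then added and cells were incubated a further 24 h. Fluorescence was read at ex 544/em 590 nm with a drug-free control and pentamidine as positive control. EC50 came from a variable-slope sigmoidal fit, at least 3 independent experiments.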

[2] = tested on: Trypanosoma brucei brucei; assay: Antitrypanosomal activity against drug resistant Trypanosoma brucei B48 incubated for 48 hrs by resazurin dye based fluorescence assay; format: functional, organism-based; settings: B48, 48 h; how it was run: as §1
[3] = Resistance factor, ratio of EC50 for antitrypanosomal activity against drug resistant Trypanosoma brucei B48 to EC50 for antitrypanosomal activity against bloodstream form of wild type Trypanosoma brucei brucei S427 trypomastigotes; format: functional
How it was run: (§2)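 The assay used bloodstream forms in HMI-9 at 37 °C, 5% CO2, 2 × 10⁵ cells/mL, read at ex 544/em 590 nm. EC50 came from a variable-slope sigmoidal fit, at least 3 experiments.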

[4] = tested on: Trypanosoma brucei brucei; assay: Antitrypanosomal activity against bloodstream form of Trypanosoma brucei brucei AQP1-3 KO trypomastigotes incubated for 48 hrs by resazurin dye based fluorescence assay; format: functional, organism-based; how it was run: as §1
[5] = Resistance factor, ratio of EC50 for Antitrypanosomal activity against bloodstream form of Trypanosoma brucei brucei AQP1-3 KO trypomastigotes to EC50 for antitrypanosomal activity against bloodstream form of wild type Trypanosoma brucei brucei S427 trypomastigotes; format: functional; how it was run: as §2
[6] = Cytotoxicity against HEK293T cells assessed as reduction in cell viability […] by resazurin dye based fluorescence assay; set-up: species or system HEK-293T; settings: human
[7] = Selectivity index, ratio of CC50 cytotoxicity against HEK293T cells to EC50 for antitrypanosomal activity against bloodstream form of wild type Trypanosoma brucei brucei S427 trypomastigotes; format: toxicity, cell-based; settings: human; read-out: Ratio CC50/EC50
How it was run: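 SI = CC50 on HEK 293T divided by EC50 on WT s427. For HEK 293T, cells adhered 24 h, were exposed 30 h, then given resazurin for 24 h (ex 530/em 590). For trypanosomes, cells were exposed 48 h, then given resazurin for 24 h (ex 544/em 590). Both values came from dose-response fits.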

[8] = target: Alternative oxidase, mitochondrial (Trypanosoma brucei brucei, UniProt Q26710); assay: Inhibition of recombinant Trypanosoma brucei brucei alternative oxidase using ubiquinol as substrate preincubated for 2 mins followed by substrate addition by UV-Vis spectrophotometry
How it was run: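 Recombinant ΔMTS-TAO was preincubated for 2 min with varying inhibitor amounts at 25 °C in 50 mM Tris-HCl pH 7.4 with 0.05% octaethylene glycol monododecyl ether. The reaction was started with ubiquinol, and its oxidation was followed at 278 nm for 2 min. DMSO served as negative control and ascofuranone/SHAM as positive controls. IC50 came from residual activity versus inhibitor concentration.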

[9] = Drug localization in mitochondria of mouse MC3T3-E1 cells at 0.6 uM incubated for 30 mins by MTDR staining based single-photon excitation fluorescence analysis; format: ADME; settings: mc3t3-e1, 0.5 h
How it was run: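 MC3T3-E1 preosteoblasts were grown in αMEM with 10% FBS, glutamine and pen/strep, then seeded at 25,000 cells/well on glass-bottom slides. Cells were preincubated with compound for 30 min at 37 °C, then given MitoTracker Deep Red (16 nM final) for 30 min. Confocal imaging used alternating excitation: 561 nm with detection at 580–630 nm, and 640 nm with detection at 650–720 nm.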

[10] = Drug localization in mitochondria of mouse MC3T3-E1 cells incubated for 30 mins by […] based two-photon excitation microscopy analysis; format: ADME; settings: mc3t3-e1, 0.5 h
[11] = Drug localization in rat liver mitochondria; format: ADME
How it was run: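 Rat liver was homogenised in 20 mM HEPES/250 mM sucrose, pH 7.4. After 800×g spins, mitochondria were enriched at 9000×g. Probe at 3 × 10⁻⁷ M was incubated with the mitochondrial suspension for 20 min at room temperature, then spun at 10,000×g for 10 min. Supernatant emission (ex 470 and 540 nm) was compared with probe in buffer alone to estimate the fraction partitioned into mitochondria.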

[12] = Drug localization in mitochondria of Trypanosoma brucei brucei at 40 uM incubated for 60 mins by MTG dye based confocal microscopy analysis; format: ADME; settings: 1 h
How it was run: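 Bloodstream T. b. brucei at 2 × 10⁶ cells/mL were given compound in complete HMI-9 for 1 h at 37 °C, 5% CO2. MitoTracker Green (100 nM final) was added for 10 min. Cells were then pelleted, PBS-washed and stained with Hoechst 33342 for 10 min in the dark. They were immobilised in PBS-primed CyGEL and imaged for overlap with MTG.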

[13] = Drug uptake in bloodstream form of wild type Trypanosoma brucei brucei S427 trypomastigotes assessed as increase in fluorescent signal at 0.2 uM measured by fluorimeter; format: ADME
How it was run: (§3)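 Mid-log bloodstream 427WT or aqp1-3 null cells were washed and resuspended at 10⁸ cells/mL in assay buffer. Fluorescence was read continuously at 37 °C, 5% CO2 (ex 544/em 620). After a background period, compound was added at the stated final concentration. Each trace averages 3 replicate wells on one plate.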

[14] = Drug uptake in bloodstream form of Trypanosoma brucei brucei AQP1-3 KO trypomastigotes at 0.2 to 2 uM measured after 1 hr by fluorimeter; format: ADME; settings: dose 0.2-2 µM; how it was run: as §3

Chain of Alternative oxidase, mitochondrial (Q26710 whole entry): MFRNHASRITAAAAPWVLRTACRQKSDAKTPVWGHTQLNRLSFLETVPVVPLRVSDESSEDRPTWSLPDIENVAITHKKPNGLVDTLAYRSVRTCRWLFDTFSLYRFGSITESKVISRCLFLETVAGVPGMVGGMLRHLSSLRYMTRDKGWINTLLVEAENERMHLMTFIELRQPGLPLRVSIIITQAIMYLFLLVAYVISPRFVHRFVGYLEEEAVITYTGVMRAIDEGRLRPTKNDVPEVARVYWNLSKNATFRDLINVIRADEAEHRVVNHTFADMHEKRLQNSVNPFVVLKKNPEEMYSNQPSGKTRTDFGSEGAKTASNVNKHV

Row | SMILES | EC50 [1] [µM] | EC50 [2] [µM] | Ratio EC50 [3] | EC50 [4] [µM] | Ratio EC50 [5] | CC50 [6] [µM] | selectivity ratio [7] | IC50 [8] [µM] | Drug uptake [9] | Drug uptake [10] | Drug uptake [11] [%] | Drug uptake [12] | Drug uptake [13] | Drug uptake [14]
1 | N=C(N)c1ccc(OCCCCCOc2ccc(C(=N)N)cc2)cc1 [PENTAMIDINE] | 0.0049 | 0.5 | 102 | 0.034 | 6.9 |  |  |  |  |  |  |  |  | 
2 | Cc1cc(O)cc(O)c1C(=O)OCCCCCCCCCCCCCC[n+]1ccc(/C=C/c2cc3c4c(c2O)CCCN4CCC3)cc1.[Br-] | 1.01 | 1.19 | 1.17 | 1.05 | 1.03 | > 100 | > 100 | 0.36 | Active | Active | 66 | Active |  | 
3 | Cc1cc[n+](CCCCCCCCCCCCCCOC(=O)c2c(O)cc(O)c(Cl)c2C)cc1 | 0.24 | 0.22 | 1.53 | 0.19 | 0.8 | 43.7 | 182 | 0.72 |  |  |  |  |  | 
4 | Cc1cc[n+](CCCCCCCCCCCCCCOC(=O)c2c(C)cc(O)cc2O)cc1 | 0.055 | 0.06 | 1.04 |  |  | 0.76 | 13.8 | > 5 |  |  |  |  |  | 
5 | Cc1c(Cl)c(O)cc(O)c1C(=O)OCCCCCCCCCCCCCCBr | 6.84 | 10.1 | 1.48 | 13.1 | 1.91 | 55.9 | 8.2 | 0.75 |  |  |  |  |  | 
6 | Oc1c(/C=C/c2cc[n+](CCCCCCCCCCCCCCBr)cc2)cc2c3c1CCCN3CCC2.[Br-] | 0.43 | 0.49 | 1.16 | 0.34 | 0.79 | 26.7 | 62.6 | > 5 |  |  |  |  | Not Active | Not Active
7 | Cc1cc[n+](CCCCCCCCCCCCCCOC(=O)c2c(C)c(Cl)c(O)c(Cl)c2O)cc1 | 2.55 | 2.64 | 1.03 |  |  | 4.4 | 1.7 | 0.91 |  |  |  |  |  | 
8 | Cc1cc(O)cc(OCCCCCCCCCCCCCC[n+]2ccc(/C=C/c3cc4c5c(c3O)CCCN5CCC4)cc2)c1.[Br-] | 0.5 | 0.63 | 1.25 | 0.43 | 0.85 | 22.2 | 44.1 | 0.145 | Active |  |  |  |  | 
9 | Cc1cc[n+](CCCCCCCCCCCCCCOc2cc(C)c(C(=O)O)c(O)c2)cc1 |  |  |  | 16.6 | 0.84 | > 20 | > 10 | 1.8 |  |  |  |  |  | 
10 | COC(=O)c1c(C)cc(OCCCCCCCCCCCCCC[n+]2ccc(/C=C/c3cc4c5c(c3O)CCCN5CCC4)cc2)cc1O | 0.54 | 0.59 | 1.1 | 0.44 | 0.81 | 23.6 | 43.6 | 0.042 |  |  |  |  |  | 

From ChEMBL document CHEMBL4837204, “Synthesis, biological, and photophysical studies of molecular rotor-based fluorescent inhibitors of the trypanosome alternative oxidase” (Eur J Med Chem, 2021)
